In the library only some 0.72% were active in any assay of this set; here they are far more common.
mIAP activ: increases mouse intestinal alkaline phosphatase activity | muIAP, CDP-Star luminescence, 30 min; stronger effect = higher value; 1 = vehicle-only enzyme signal, 0 = enzyme-free wells | activation factor at 10 µM | hit rate 0.24% among 330,000 | AID 2805;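 active means activation factor of at least 2 at 20 µM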
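Assay system: mouse IAP enzyme; Reagent: CDP-Star chemiluminescent phosphatase substrate; Compound: DMSO-dissolved test compounds; Incubation: 30 min, room temperature; Technique: luminescence from enzymatic CDP-Star hydrolysis; Controls: DMSO-only wells and no-enzyme negative control.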
bIAP inh: blocks bovine intestinal alkaline phosphatase activity; purified bovine IAP, CDP-star luminescence, 30 min; inhibition, % at 20 µM; 190,000 tested, under 10 active;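 active means over 50% inhibition of intestinal alkaline phosphatase at 20 µM in the single-dose screen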
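System: purified bovine intestinal alkaline phosphatase (IAP) enzyme; Input: IAP diluted 1/65,000,000 in the well; Measured by: CDP-star luminescence signal; Compound dosing: 20 µM single dose; Incubation: 30 min reaction at room temperature.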
hIAP act: increases human intestinal alkaline phosphatase activity | P09923 | purified human IAP, CDP-Star luminescence, 30 min; stronger effect = higher value; 1 = vehicle-only enzyme, 0 = enzyme-free background | activation factor at 10 µM | hit rate 0.16% among 330,000 | AID 2524;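 active means activation factor of the enzyme at least 2-fold when tested at 20 µM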
Target sequence (P09923 whole entry, looked up): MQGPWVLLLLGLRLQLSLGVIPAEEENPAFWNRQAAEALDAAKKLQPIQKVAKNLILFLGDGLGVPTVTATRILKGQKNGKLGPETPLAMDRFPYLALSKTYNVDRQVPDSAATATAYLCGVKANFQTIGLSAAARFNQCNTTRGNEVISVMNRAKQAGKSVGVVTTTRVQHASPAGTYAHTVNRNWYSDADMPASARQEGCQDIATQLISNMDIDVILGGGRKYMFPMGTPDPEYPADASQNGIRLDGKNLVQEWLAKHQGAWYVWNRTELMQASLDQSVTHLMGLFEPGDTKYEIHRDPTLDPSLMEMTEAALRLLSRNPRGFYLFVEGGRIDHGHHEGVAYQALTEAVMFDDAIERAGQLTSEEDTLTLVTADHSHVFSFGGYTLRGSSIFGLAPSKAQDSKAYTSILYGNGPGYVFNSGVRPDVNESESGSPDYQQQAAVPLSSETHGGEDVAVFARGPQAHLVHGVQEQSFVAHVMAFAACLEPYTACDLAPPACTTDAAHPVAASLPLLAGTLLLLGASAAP
bIAP activator: intestinal alkaline phosphatase (bovine) activation; AID 1016; hit rate 0.17% among 200,000; activation factor at 20 µM; purified bovine IAP, CDP-star luminescence, 30 min; stronger effect = higher value; fold of DMSO-control signal, blank-subtracted;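 active means activation factor of 2 or more at 20 µM, a signal rise over negative controls twice the positive control's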
mIAP inh: mouse IAP inhibition; hit rate 0.2% among 330,000; purified mouse IAP, CDP-Star luminescence, 30 min; AID 2806; inhibition, % at 10 µM;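 active means inhibition of at least 40% at 10 µM in the primary screen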;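 further: plate controls were DMSO with enzyme for no effect and no enzyme wells for full effect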
hIAP block: human IAP inhibition; P09923; purified IAP, CDP-Star luminescence, 30 min; inhibition, % at 10 µM; hit rate 0.12% among 330,000; AID 2544;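 active means inhibition reaching a set limit with compound at 10 µM in the primary screen, cut at about 35% in these data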;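 further: plate controls were DMSO wells with enzyme for no effect and no-enzyme buffer wells for full effect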
hIAP act conf: human IAP activation confirmation | shares compounds with hIAP act | AID 434926 | activation (%Activity, negative = activation), % at 8.3 µM | purified IAP, CDP-Star luminescence, 30 min; stronger effect = lower value | hit rate 10% among 880;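 active means at least twofold enzyme activation in any of six single-dose repeats, which the averaged readout prints as negative percent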
Numbers without * were called inactive; · = not tested or not shown.

SMILES	mIAP activ	bIAP inh	hIAP act	bIAP activator	mIAP inh	hIAP block	hIAP act conf
Fc1ccc(-c2csc(NC(=S)Nc3ccccc3)n2)cc1	0.86	·	0.9	·	14	10	·
Cc1ccc(-n2c(-c3cccnc3)n[nH]c2=S)c(C)c1	0.94	14	3*	0.9	6	-200	15
O=C(NNC(=O)c1cc(Br)ccc1O)c1csc(N2CCOCC2)n1	0.77	·	2.4*	·	23	-143	7
COc1ccc(S(=O)(=O)N2CCC(C(=O)Nc3cc(Cl)ccc3N3CCOCC3)CC2)cc1OC	1.1	·	1.1	·	-8	-12	·
CN(CC(=O)Nc1ccccc1F)CC(=O)Nc1ccc(F)c(F)c1F	1	-45	2.1*	1.5	-3	-111	52
Cc1ccc(N(CC(=O)NCc2ccc(F)cc2)C(=O)c2snc(C(N)=O)c2N)cc1C	1.1	·	1.2	·	-10	-20	·
O=C(Nc1ccccc1N1CCCC1)C1CCCO1 (stereo unspecified)	0.94	·	0.97	·	6	3	·
CC(C)NC(=O)N(C)C[C@H]1Oc2ccc(NC(=O)Nc3ccc(C(F)(F)F)cc3)cc2C(=O)N([C@H](C)CO)C[C@@H]1C	2.4*	·	1.1	·	-139	-7	·
Cc1cccc(NC(=S)NCC(C)CSc2ccc(Cl)cc2)c1 (stereo unspecified)	3.2*	35	1.4	0.7	-225	-38	·
CCCCCOc1ccc(C(=O)Nc2ccc(N3CCOCC3)cc2N2CCOCC2)cc1	0.99	·	0.88	·	1	12	·
O=C(NC(=S)Nc1ccccc1N1CCCC1)c1ccccc1Br	0.67	·	1.1	·	34	-13	·
CCOc1ccc(NC(=O)CN(C)C(=O)c2ccccc2-n2cnnn2)cc1OCC	0.91	·	0.92	·	9	8	·
CCCCn1c(O)c(N=Nc2ccccc2O)c2ccccc21	0.8	·	2.7*	·	20	-174	6
COc1cc(OC)cc(-c2nnc(Nc3nc4c(F)cccc4s3)o2)c1	0.81	6	2*	0.9	19	-103	-1
COc1ccc(NC(=O)c2cc(-c3cc(Cl)ccc3O)n[nH]2)c(OC)c1	0.98	·	1.4	·	2	-36	·
CC(Oc1ccccc1Cl)C(=O)Nc1ccc(S(=O)(=O)Nc2nccs2)cc1 (stereo unspecified)	1	·	1	·	-1	0	·
O=C(NCc1ccccn1)C(=O)N/N=C/c1ccccc1O	0.96	·	3*	·	4	-198	3
Cn1c(C(=O)N2CCCC(C(=O)NCc3cccs3)C2)cc2sccc21 (stereo unspecified)	0.96	5	0.62	1	4	38*	-50
Cc1cccc(N(CC(N)=O)C2SC(=O)N(c3ccccc3)C2=O)c1 (stereo unspecified)	0.82	-4	1	1	18	-3	·
COc1ccc(N(C(C)C(=O)Nc2cccnc2)S(C)(=O)=O)cc1 (stereo unspecified)	0.99	-5	0.93	1	1	7	·
CC(=O)N1c2ccc(S(=O)(=O)N3CCC(C(=O)Nc4cccc(Cl)c4)CC3)cc2CC1C (stereo unspecified)	2	·	2*	·	-98	-100	-64
CCCCCN1CC(O)=C(c2nc3ccccc3[nH]2)C1=N	1.3	-13	2.1*	1.1	-30	-111	-45
Cc1ccc(NC(=O)NCCN2CCCCC2)cc1C	1.3	·	0.81	·	-29	19	·
COc1cccc(NC(=S)NC(=O)/C=C/c2ccco2)c1	0.8	·	1	·	20	0	·
CC(C)(C)n1nc2c(c1NC(=O)Cc1ccc([N+](=O)[O-])cc1)CS(=O)(=O)C2	1	·	1.1	·	0	-8	·
SMILES	mIAP activ	bIAP inh	hIAP act	bIAP activator	mIAP inh	hIAP block	hIAP act conf
COC(=O)CSc1nnc(Cc2ccccc2)n1-c1ccc(C)cc1	1.1	-4	0.94	1	-6	6	·
c1ccc(-c2nccc(-c3ccco3)n2)nc1	1	0	1.1	1	0	-13	·
O=[N+]([O-])c1ccc(N2N=C(c3ccccc3)CC2c2ccccc2O)cc1 (stereo unspecified)	0.81	·	0.62	·	19	38*	-50
Cc1nc2c(C)cccn2c1/C(O)=C1\C(=O)C(=O)N(CCN(C)C)C1c1ccco1 (stereo unspecified)	0.94	·	0.95	·	6	5	·
CCn1cc(CN2CCN(C)C(CCO)C2)c2ccccc21 (stereo unspecified)	1	·	2.8*	·	-2	-185	29
CC(C)N1CCC(N2CCN(Cc3ccc(-c4ccc(Cl)cc4)o3)CC2CCO)CC1 (stereo unspecified)	0.92	-15	0.94	1.1	8	6	·
Cc1cccc(NC(=O)CCc2ccc(C)o2)c1	0.99	-3	0.63	1	1	37*	-26
COc1ccc(NC(=O)CN2C(=O)NC3(CCCc4ccccc43)C2=O)c(OC)c1 (stereo unspecified)	1	·	1	·	-5	0	·
O=C(CNC(=S)N(CCCN1CCOCC1)Cc1cccs1)NCc1ccccc1	1.1	·	3.1*	·	-12	-207	5
CSC1=C(C#N)C(c2ccccc2Cl)C(C(C)=O)=C(C)N1 (stereo unspecified)	0.98	8	0.65	0.9	2	35*	-66
O=C(Cn1cc([N+](=O)[O-])ccc1=O)N1CCc2ccccc21	1	·	0.96	·	-1	4	·
Cc1nc2ccccn2c1C(=O)NNC(=S)Nc1ccc(Cl)cc1	0.87	4	0.93	1	13	7	·
COc1cc(C(=O)NC(=S)NNC(=O)c2cnccn2)cc(OC)c1OC	0.76	31	2.2*	0.7	24	-116	-22
O=C(Nc1ccnn1C1CCN(Cc2ccccc2)CC1)C1CCCC1	1.1	·	1.2	·	-12	-18	·
CCOc1ccccc1C(=O)Nc1ccc(S(=O)(=O)Nc2nccc(C)n2)cc1	0.95	·	1	·	5	-4	·
CC(=O)Nc1cccc(-c2csc(Nc3ccccn3)n2)c1	1	3	2.2*	1	-4	-118	-94*
CNC(=S)NNC(=O)c1cccn(Cc2cccc(Cl)c2)c1=O	0.82	-35	2*	1.3	18	-101	6
NC1=NCC(O)=C1c1nc2ccccc2[nH]1	0.94	-66	2*	1.7	6	-101	-55
CCOc1cccc(/C=N/NC(=S)Nc2cc(S(=O)(=O)N3CCOCC3)ccc2N2CCOCC2)c1O	1	2	2.1*	1	0	-114	1
O=C(/C=C/c1cccs1)NC(=S)NNC(=O)c1ccccc1O	0.69	-34	2.4*	1.3	30	-137	28
NC(=O)c1nc(-c2cccs2)nc2c1[nH]c(=O)n2-c1ccc(F)cc1	1.2	-24	2.3*	1.2	-24	-133	-23
CC(Oc1ccc(S(=O)(=O)N2CCCC2)cc1[N+](=O)[O-])C(=O)NC1(C#N)CCCCC1 (stereo unspecified)	1.1	·	1.1	·	-5	-14	·

Compound activity from PubChem.
